Experimental findings from article PMC9524259 (Journal of medicinal chemistry, 2022) are described below.

The subject of test [1] is A549 cells. The experiment in a line: Antiproliferative MTT assay, A549. It is filed as cell-based. The settings on record: for IC50: read-out: A549 IC50, 72 h with drug, MTT assay. A general note: Formazan colour is commonly taken as a measure of viable cells.
Test [2] deals with MDA-MB-231 cells. In words: Antiproliferative MTT assay, MDA-MB-231. The format is cell-based. The settings on record: for IC50: read-out: MDA-MB-231 IC50, 72 h with drug, MTT assay.
Test [3] concerns MDA-MB-231 cells. The experiment in a line: Clonogenic assay, MDA-MB-231. The format is cell-based. The settings on record: 48 h treatment then 7 days fresh media. The essentials:
(§1)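 Cells were seeded at 125 cells/mL in 6-well plates and left overnight to attach. Test compound was applied at two concentrations for 48 h at 37 °C, then removed. Fresh medium followed, changed every alternate day, for 7 days. Cells were washed in PBS, fixed in 4% paraformaldehyde and stained with 0.2% crystal violet for 1 h. Colonies of >50 cells were counted, and % growth was calculated relative to control; mean ± SD, n = 3.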

The target of test [4] is T1, gankyrin (Homo sapiens, UniProt O75832).
T1 sequence (O75832 1-226): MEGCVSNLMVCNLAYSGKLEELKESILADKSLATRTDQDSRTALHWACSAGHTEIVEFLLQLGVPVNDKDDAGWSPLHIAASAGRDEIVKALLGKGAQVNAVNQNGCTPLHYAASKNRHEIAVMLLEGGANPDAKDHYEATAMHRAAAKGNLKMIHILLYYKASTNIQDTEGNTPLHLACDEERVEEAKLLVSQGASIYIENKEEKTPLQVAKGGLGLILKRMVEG
In words: Protein thermal shift. It is filed as binding. The settings on record: Table S1.

The target in test [5] is T1, gankyrin. In words: Circular dichroism spectra and thermal denaturation. It is filed as binding. The settings on record: for CD spectra: α-helical (secondary structure) content of gankyrin: 100 nM to 1.5 μM compound, minima at 208 and 222 nm; for thermal denaturation of gankyrin monitored at 217 nm: 1.5 μM compound, 5 – 90 °C; for gankyrin precipitation in CD sample (visual examination): in presence of compound. A digest of the protocol:
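Gankyrin, His6-tagged, was expressed in LB cultures with 1 mM IPTG induction at 25 °C for ~5 h. It was purified by Ni-IMAC, the tag cut with TEV, then dialysed and re-passed over Ni-IMAC. CD was run in 1x PBS, 0.5% DMSO, pH 7.4, in a 1 mm cuvette, with test compound at 100 nM–1.5 μM. Spectra covered 190–260 nm with six accumulations. Thermal melts were read at 217 nm, 5–90 °C, 1 °C/min.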
On the technique in general: Circular dichroism is the unequal absorption of left and right circularly polarised light.

Test [6] concerns MDA-MB-231 cells. In words: Western blot of TSP levels, MDA-MB-231. It is filed as cell-based. The settings on record: 48 h; for p53 levels: mutant p53. A digest of the protocol: (§2)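 Cells in 10 cm dishes were treated 48 h with varying concentrations of test compound (0.5% DMSO final) or DMSO alone. HuH6 and MDA-MB-231 were grown in DMEM/10% FBS; A549 in RPMI 1640. Harvested cells were lysed in RIPA with protease/phosphatase inhibitors, on ice for 60 min. Equal protein (15 μg) was run under reducing conditions and blotted to PVDF. Probes were p53, phospho-p53 S6 and S15, Rb, gankyrin, and cyclophilin.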
A general note: Immunoblotting shows a protein as a band on a membrane.

In the next test the test system is HuH6 cells. The experiment in a line: Western blot of TSP levels, HuH6. It is filed as cell-based, human. The settings on record: 48 h (Figure S1). The essentials: as §2
For test [7], the system named is MDA-MB-231 cells. The experiment in a line: Cell cycle analysis, MDA-MB-231. The settings on record: 2 μM, 72 h. The format is cell-based. A digest of the protocol:
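MDA-MB-231 cells in 10 cm dishes were exposed to 2 μM test compound (0.1% DMSO final) or DMSO alone for 72 h. Harvested cells were normalized, fixed in 70% ethanol at −20 °C overnight, pelleted and stained with a PI kit for 40 min at 37 °C. Analysis was by flow and imaging cytometry; mean ± SD, n = 3.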

In test [8] the target is T2, gankyrin in MDA-MB-231 cells (Homo sapiens, UniProt O75832).
T2 sequence (O75832 1-226): T1 sequence (O75832 1-226)
In words: Cellular thermal shift assay. It is filed as cell-based. The settings on record: 2 μM, 48 h. The essentials:
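Intact MDA-MB-231 cells were treated 48 h with 2 μM test compound (0.5% DMSO final) or DMSO. Cells were split into aliquots and heated separately at 50, 53, 56, 59, 62 and 65 °C. Lysis was in RIPA on ice for 60 min, then lysates were cleared at 15,000 rpm, 15 min, 4 °C. Equal protein was immunoblotted for gankyrin with actin as reference, and melt curves were built; mean ± SD, n = 3.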

The next test deals with MDA-MB-231 spheroids. The experiment in a line: Live-dead cell assay, MDA-MB-231 spheroids. The format is cell-based. The settings on record: day 15, IC50 and half IC50 concentrations. A digest of the protocol:
(§3)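 Spheroids from the growth study were stained after day 15 with calcein AM (live) and EthD-III (dead). Incubation was 30 min in the dark at room temperature, followed by fluorescence imaging at 4X. Live and dead signal were quantified; mean ± SD, n = 4.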

The test system of test [9] is A549 cells. The experiment in a line: Clonogenic assay, A549. The settings on record: 0.15 μM, 48 h treatment then 7 days fresh media. The format is cell-based. The essentials:
as §1

Test [10] has as its system A549 cells. In words: Western blot of TSP levels, A549. It is filed as cell-based. The settings on record: 48 h. The essentials:
as §2

The test system of test [11] is A549 cells. The experiment in a line: Cell cycle analysis, A549. It is filed as cell-based. The settings on record: 0.3 μM, 72 h.
In another test the target is T3, gankyrin in A549 cells (Homo sapiens, UniProt O75832).
T3 sequence (O75832 1-226): T1 sequence (O75832 1-226)
In words: Cellular thermal shift assay. The format is cell-based. The settings on record: 0.3 μM, 48 h.

A further test has as its system A549 spheroids. The experiment in a line: Live-dead cell assay, A549 spheroids. It is filed as cell-based. The settings on record: day 15, both concentrations. The essentials:
as §3

Entries after “also recorded” stand apart in the source; their conditions may differ. A value given as a limit tells only on which side of the number the result lay.

As usually defined, the IC50 is the concentration needed to halve the response being measured. In the case of “Methyl p-{4-[3-(p-tolylcarbamthioyl)propyl]-1H-1,2,3-triazol-1-yl}benzoate [Compound 24]”, the concentration for half-maximal inhibition (IC50) is greater than 100 µM in the test on A549 cells [1] and 82.4 µM with MDA-MB-231 cells [2].

Turning to `COC(=O)c1ccc(-n2cc(CCCOc3ccc(C)cc3)nn2)cc1` [Compound 33, Methyl p-{4-[3-(p-tolyloxy)propyl]-1H-1,2,3-triazol-1-yl}benzoate], the “improvement in antiproliferative activity against MDA-MB-231 as compared to cjoc42” value with MDA-MB-231 cells [2] is 8–10 fold.

Turning to “Methyl p-{4-[3-(p-toluoxy)propyl]-1H-1,2,3-triazol-1-yl}benzoate [Compound 25]”, the half-maximal inhibitory concentration (IC50) in the test with A549 cells [1] and in the test on MDA-MB-231 cells [2] was greater than 100 µM each time.

As to `COC(=O)c1ccc(-n2cc(CCCNC(=O)Nc3ccc(C)cc3)nn2)cc1` [Compound 26, Methyl p-(4-{3-[3-(p-tolyl)ureido]propyl}−1H-1,2,3-triazol-1-yl)benzoate], in the test on MDA-MB-231 cells [2], the “improvement in antiproliferative activity against MDA-MB-231 as compared to cjoc42” value was 8–10 fold.

For the compound `O=C(CCCn1cc(-c2ccc(C(F)(F)F)cc2)nn1)Nc1ccc(-c2ccccc2)cc1` [Compound 51d, N-4-Biphenylyl4-{4-[p-(trifluoromethyl)phenyl]-1H-1,2,3-triazol-1-yl}butyramide], the “% colony growth” value in the test on MDA-MB-231 cells [3] (1.0 μM) is 72.4%. For the same compound, the “gankyrin binding by protein thermal shift” value at gankyrin [4] is on record as “effectively bind gankyrin”. Moreover, at gankyrin [5], the “CD spectra: α-helical (secondary structure) content of gankyrin” value (shortened to “CD spectra: α-helical”) was “weakening of secondary structure content in gankyrin”, the “thermal denaturation of gankyrin monitored at 217 nm” value (shortened to “thermal denaturation”) was “maintained gankyrin’s expected two-state transition but unfolded at an accelerated rate” and the “gankyrin precipitation in CD sample (visual examination)” value was “only showed marginal precipitation”. Moreover, in the test on MDA-MB-231 cells [6], the Rb levels result was “increase in Rb levels”, the gankyrin levels result is “remained relatively unchanged” and the p53 levels result is “relatively unchanged levels of p53”. In the test with HuH6 cells, the “p53 and Rb levels” value is “increased levels of both p53 and Rb”. Also, in the test with MDA-MB-231 cells [7], the “cell population in the G2/M phase” value is “decrease in the cell population in the G2/M phase”, the “cell population in the S phase” value is on record as “relatively unchanged” and the “cells in the G0/G1 phase” value was “significant increase in the number of cells in the G0/G1 phase”. The “gankyrin thermal stability (CETSA)” value in test [8] is listed as “significantly decreased”. For the same compound, in the test with MDA-MB-231 spheroids, the “green fluorescence intensity (live cells)” value is “significant decrease in green fluorescence intensity (live cells)” and the “red fluorescence intensity (dead cells)” value is given as “significant increase in red fluorescence intensity (dead cells)”.

Consider `COC(=O)c1ccc(-n2cc(CCCC(=O)Nc3ccc(C)cc3)nn2)cc1` [Compound 20, Methyl p-{4-[3-(N-p-tolylcarbamoyl)propyl]-1H-1,2,3-triazol-1-yl}benzoate], for which the “improvement in antiproliferative activity against MDA-MB-231 as compared to cjoc42” value with MDA-MB-231 cells [2] was 8–10 fold.

As for `COC(=O)c1ccc(-c2cn(CCCC(=O)Nc3ccc(-c4ccccc4)cc3)nn2)cc1` [Compound 51c, Methyl p-{1-[3-(N-4-biphenylylcarbamoyl)propyl]-1H-1,2,3-triazol-4-yl}benzoate], the “% colony growth” value with A549 cells [9] was 61.9%. Moreover, on gankyrin [4], the “gankyrin binding by protein thermal shift” value is “effectively bind gankyrin”. In addition, on gankyrin [5], the “CD spectra: α-helical” value is “weakening of secondary structure content in gankyrin”, the “thermal denaturation” value was “complete denaturation across the entire measured temperature range” and the “gankyrin precipitation in CD sample (visual examination)” value was “only showed marginal precipitation”. In addition, in the test with A549 cells [10], the Rb levels entry is given as “increased Rb levels”, the gankyrin levels result was “remained relatively unchanged”, the p53 levels result was “relatively unchanged p53 levels” and the “phosphorylated p53 (Ser6) levels” value is recorded as “increase the expression levels of phosphorylated p53 (Ser6)”. Besides, in the test with A549 cells [10], the “phosphorylated p53 (Ser15) levels” value is listed as “also increased phosphorylated p53 (Ser15) expression levels”. In the test with A549 cells [11], the “cell population in the S and G2/M phases” value was “significantly decreasing the cell population in the S and G2/M phases”; the “cells in the G0/G1 phase” value is “significant increase in the number of cells in the G0/G1 phase”. Also, the “gankyrin thermal stability (CETSA)” value at gankyrin in A549 cells is “significant ability to decrease gankyrin thermal stability”. In addition, in the test on A549 spheroids, the “green intensity (live cells)” value is reported as “dose-dependent decrease in green intensity” and the “red intensity (dead cells)” value is listed as “increase in red intensity”.

For the compound `Cc1ccc(NC(=O)CCCn2cc(-c3ccc(C(F)(F)F)cc3)nn2)cc1` [Compound 51b, N-p-Tolyl4-{4-[p-(trifluoromethyl)phenyl]-1H-1,2,3-triazol-1-yl}butyramide], the “% colony growth” value with MDA-MB-231 cells [3] (2.30 μM) is reported as 60.3%. In addition, the “gankyrin binding by protein thermal shift” value on gankyrin [4] is “effectively bind gankyrin”. At gankyrin [5], the “CD spectra: α-helical” value is on record as “enhancement in the 222 nm spectral minimum; also recorded: signal enhancement” and the “thermal denaturation” value is listed as “complete denaturation across the entire measured temperature range”. Besides, in the test on MDA-MB-231 cells [6], the Rb levels entry is given as “increase in Rb levels”, the gankyrin levels result is on record as “remained relatively unchanged” and the p53 levels result is “relatively unchanged levels of p53”. In the test with MDA-MB-231 spheroids, the “green fluorescence intensity (live cells)” value is listed as “decrease in green intensity (live cells)” and the “red fluorescence intensity (dead cells)” value is “increase in red fluorescence intensity (dead cells)”.

In the case of `COC(=O)c1ccc(-n2cc(CCCC(=S)Nc3ccc(C)cc3)nn2)cc1` [Compound 21, Methyl p-{4-[3-(p-tolylcarbamthioyl)propyl]-1H-1,2,3-triazol-1-yl}benzoate], the “improvement in antiproliferative activity against A549 as compared to cjoc42” value in the test on A549 cells [1] was roughly 10 fold. In the test with MDA-MB-231 cells [2], the “improvement in antiproliferative activity against MDA-MB-231 as compared to cjoc42” value is 8–10 fold.
